Test results as given in ChEMBL document CHEMBL2163252, “Azapeptide analogues of the growth hormone releasing peptide 6 as cluster of differentiation 36 receptor ligands with reduced affinity for the growth hormone secretagogue receptor 1a” (J Med Chem, 2012).
Starred links: 1 amine or outer side, 2 acyl side, 3 side chain; linkers in the order of their positions; H or OH if unused. Non-standard residues stand in square brackets, D forms with d. Residues, ends and D or L forms follow the SMILES beside them. Haic = O=C1[C@@H](N[*:1])CCc2cccc3c2N1[C@H](C(=O)[*:2])C3; dTrp(2-Me) = Cc1[nH]c2ccccc2c1C[C@@H](N)C(=O)O; azaTyr = O=C(N(Cc1ccc(O)cc1)N[*:1])[*:2]; azaPhe = O=C(N(Cc1ccccc1)N[*:1])[*:2]; azaLeu = CC(C)CN(N[*:1])C(=O)[*:2]; azaPro = O=C(N1CCCN1[*:1])[*:2]; Aib = CC(C)(N)C(=O)O; azaGly = NNC(=O)O

Legend:
[1] = molecular target: Growth hormone secretagogue receptor type 1 (Homo sapiens, UniProt Q92847); test: Displacement of [125I]ghrelin expressed in LLC-PK1 cells incubated for 1 hr by gamma counting method; format: cell-based
Summary of the method: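 Membranes from LLC-PK1 cells transiently transfected with GHS-R1a (CaPO₄; harvested 24 h later; freeze/thaw lysis, 10000g), 10 μg protein/tube. Incubated with ¹²⁵I-ghrelin (40,000 cpm) and competitor 10⁻¹² to 10⁻⁵ M, 1 h at RT, in Tris/MgCl₂/EDTA/bacitracin buffer pH 7.3. Nonspecific binding set with 10⁻⁵ M competitor. Bound separated by filtration on PEI-soaked GF/C filters, gamma counted.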

[2] = Antiangiogenic effect in […] mouse microvascular choroid explants assessed as choroid sprouting at 10^-7 M after 4 days (reference value: 53%); format: functional
Platelet glycoprotein 4 = Platelet glycoprotein 4 (Rattus norvegicus, UniProt Q07969); test: Displacement of photoactivatable [125I]-Tyr-Bpa-Ala-Hexarelin from CD36 in Sprague-Dawley rat cardiac membranes incubated for 60 mins by densitometry; format: cell membranes, Membrane
Chain of Platelet glycoprotein 4 (Q07969 whole entry): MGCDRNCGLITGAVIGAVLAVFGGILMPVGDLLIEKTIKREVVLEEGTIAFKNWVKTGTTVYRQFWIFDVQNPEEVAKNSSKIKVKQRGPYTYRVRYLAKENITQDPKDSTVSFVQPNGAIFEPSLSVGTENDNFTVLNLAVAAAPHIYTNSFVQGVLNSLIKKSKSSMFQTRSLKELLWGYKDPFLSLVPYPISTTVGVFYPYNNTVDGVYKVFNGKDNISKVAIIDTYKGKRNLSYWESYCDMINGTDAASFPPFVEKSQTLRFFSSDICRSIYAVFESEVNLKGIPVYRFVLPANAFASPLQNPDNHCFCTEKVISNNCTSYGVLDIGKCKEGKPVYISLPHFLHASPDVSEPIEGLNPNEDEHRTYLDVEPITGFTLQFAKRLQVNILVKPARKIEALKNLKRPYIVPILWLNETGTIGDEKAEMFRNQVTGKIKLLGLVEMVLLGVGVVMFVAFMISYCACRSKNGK

Chain of Growth hormone secretagogue receptor type 1 (Q92847 whole entry): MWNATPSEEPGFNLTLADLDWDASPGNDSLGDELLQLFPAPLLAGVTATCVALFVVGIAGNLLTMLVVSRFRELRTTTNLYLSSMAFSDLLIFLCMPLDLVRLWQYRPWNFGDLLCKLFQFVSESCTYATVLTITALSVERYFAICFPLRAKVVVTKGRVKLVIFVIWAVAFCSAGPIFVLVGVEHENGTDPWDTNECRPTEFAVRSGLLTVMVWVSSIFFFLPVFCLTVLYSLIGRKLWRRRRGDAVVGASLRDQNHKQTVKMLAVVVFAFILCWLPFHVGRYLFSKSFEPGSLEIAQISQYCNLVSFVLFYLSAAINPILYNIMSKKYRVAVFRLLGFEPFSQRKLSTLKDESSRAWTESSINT

IC50 [1] [µM] | IC50 (Platelet glycoprotein 4) [µM] | Compound | Activity [2] [%]
> 10 | > 10 | CC(C)CN(NC(=O)[C@H](N)Cc1c[nH]c2ccccc12)C(=O)N[C@@H](Cc1c[nH]c2ccccc12)C(N)=O | 47
> 10 | 42.7 | C[C@H](N)C(=O)NN(Cc1ccccc1)C(=O)N[C@@H](C)C(=O)N[C@@H](Cc1c[nH]c2ccccc12)C(=O)N[C@H](Cc1ccccc1)C(=O)N[C@@H](CCCCN)C(N)=O (H-A[azaPhe]AW[dF]K-NH2) | 28
 | 6.06 | C[C@H](N)C(=O)N[C@H](Cc1c[nH]c2ccccc12)C(=O)NNC(=O)N[C@@H](Cc1c[nH]c2ccccc12)C(=O)N[C@H](Cc1ccccc1)C(=O)N[C@@H](CCCCN)C(N)=O (H-A[dW][azaGly]W[dF]K-NH2) | 72
> 10 | > 10 | C[C@H](NC(=O)[C@@H](Cc1c[nH]c2ccccc12)NC(=O)[C@@H](N)Cc1cnc[nH]1)C(=O)N1CCCN1C(=O)N[C@H](Cc1ccccc1)C(=O)N[C@@H](CCCCN)C(N)=O (H-H[dW]A[azaPro][dF]K-NH2) | 
 |  | C[C@H](NC(=O)[C@@H](Cc1c[nH]c2ccccc12)NC(=O)[C@@H](N)Cc1cnc[nH]1)C(=O)NN(Cc1ccc(O)cc1)C(=O)N[C@H](Cc1ccccc1)C(=O)N[C@@H](CCCCN)C(N)=O (H-H[dW]A[azaTyr][dF]K-NH2) | 17
> 10 | > 10 | C[C@H](NC(=O)NNC(=O)[C@@H](Cc1c[nH]c2ccccc12)NC(=O)[C@@H](N)Cc1cnc[nH]1)C(=O)N[C@H](Cc1ccccc1)C(=O)N[C@@H](CCCCN)C(N)=O (H-H[dW][azaGly]A[dF]K-NH2) | 
> 10 | > 10 | C[C@@H](NC(=O)[C@H](Cc1c[nH]c2ccccc12)NC(=O)NNC(=O)[C@@H](Cc1c[nH]c2ccccc12)NC(=O)[C@@H](N)Cc1cnc[nH]1)C(=O)N[C@@H](CCCCN)C(N)=O (H-H[dW][azaGly]W[dA]K-NH2) | 
> 10 | 25.9 | CC(C)CN(NC(=O)[C@@H](Cc1c[nH]c2ccccc12)NC(=O)[C@@H](N)Cc1cnc[nH]1)C(=O)N[C@@H](C)C(=O)N[C@H](Cc1ccccc1)C(=O)N[C@@H](CCCCN)C(N)=O (H-H[dW][azaLeu]A[dF]K-NH2) | 
> 10 | 9.48 | CC(C)CN(NC(=O)[C@@H](Cc1c[nH]c2ccccc12)NC(=O)[C@@H](N)Cc1cnc[nH]1)C(=O)N[C@@H](Cc1c[nH]c2ccccc12)C(=O)N[C@H](C)C(=O)N[C@@H](CCCCN)C(N)=O (H-H[dW][azaLeu]W[dA]K-NH2) | 
 | 7.59 | CC(C)CN(NC(=O)[C@@H](Cc1c[nH]c2ccccc12)NC(=O)[C@@H](N)Cc1cnc[nH]1)C(=O)N[C@@H](Cc1c[nH]c2ccccc12)C(=O)N[C@H](Cc1ccccc1)C(=O)N[C@@H](C)C(N)=O (H-H[dW][azaLeu]W[dF]A-NH2) | 25
> 10 | 9.81 | NCCCC[C@H](NC(=O)[C@@H](Cc1ccccc1)NC(=O)[C@H](Cc1c[nH]c2ccccc12)NC(=O)N1CCCN1C(=O)[C@@H](Cc1c[nH]c2ccccc12)NC(=O)[C@@H](N)Cc1cnc[nH]1)C(N)=O (H-H[dW][azaPro]W[dF]K-NH2) | 
0.0629 | > 10 | Cc1[nH]c2ccccc2c1C[C@@H](NC(=O)[C@@H](Cc1c(C)[nH]c2ccccc12)NC(=O)C(C)(C)N)C(N)=O (H-[Aib]-[dTrp(2-Me)]-[dTrp(2-Me)]-NH2) | 
0.75 | 1.11 | Cc1[nH]c2ccccc2c1C[C@@H](NC(=O)[C@@H]1Cc2cccc3c2N1C(=O)[C@@H](N)CC3)C(=O)N[C@H](CCCCN)C(=O)N[C@@H](Cc1c[nH]c2ccccc12)C(=O)N[C@H](Cc1ccccc1)C(=O)N[C@@H](CCCCN)C(N)=O (Haic-[dTrp(2-Me)][dK]W[dF]K-NH2) | 3

Compound | IC50 [1] [µM] | IC50 (Platelet glycoprotein 4) [µM] | Activity [2] [%]
C[C@H](N)C(=O)N[C@H](Cc1c[nH]c2ccccc12)C(=O)N[C@@H](C)C(=O)NN(Cc1ccccc1)C(=O)N[C@H](Cc1ccccc1)C(=O)N[C@@H](CCCCN)C(N)=O (H-A[dW]A[azaPhe][dF]K-NH2) | > 10 | 7.58 | 105
